Data published in ChEMBL document CHEMBL4130455, “Design, Synthesis, and Evaluation of Tetrahydropyrrolo[1,2-c]pyrimidines as Capsid Assembly Inhibitors for HBV Treatment” (ACS Med Chem Lett, 2017).
Values after ≈ are worked out from the molar mass of the structure shown.

Tests used:
Hepatitis B virus [1] = assay: Antiviral activity against HBV infected in human HepG2.2.15 cells assessed as inhibition of viral DNA level incubated for 3 days followed by medium replacement measured after 3 days by RT-PCR method; assay type: functional, organism-based; settings: HepG2.2.15, 72 h
In short: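 HepG2.2.15 cells seeded at 4 × 10^4 cells/well, compound exposure 3 days, then fresh medium and a further 3-day incubation. Supernatants collected and stored at −80 °C. HBV DNA extracted from supernatant and quantified by qPCR. IC50 reported as the mean of three experiments.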

Core antigen = Core antigen (Hepatitis B virus, UniProt Q03732); assay: Inhibition of HBV C150-Bodipy FL N-(2-aminoethyl) maleimide labeled capsid assessed as reduction in NaCl-induced capsid assembly preincubated for 15 mins followed by NaCl addition measured after 1 hr by fluorescence quenching assay
Chain of Core antigen (Q03732 whole entry): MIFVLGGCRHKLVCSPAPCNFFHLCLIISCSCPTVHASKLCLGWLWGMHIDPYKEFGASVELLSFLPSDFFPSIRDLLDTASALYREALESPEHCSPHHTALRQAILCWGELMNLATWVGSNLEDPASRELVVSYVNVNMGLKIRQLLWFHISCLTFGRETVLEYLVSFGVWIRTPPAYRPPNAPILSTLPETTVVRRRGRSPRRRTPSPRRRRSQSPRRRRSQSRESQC

[2] = Lipophilicity, log D of the compound; assay type: physicochemical; settings: octanol/water
[3] = Kinetic solubility of the compound; assay type: physicochemical; settings: read-out: Kinetic_solubility
[4] = Ratio of AUC (0 to 4 hrs) in Balb/c mouse liver to plasma administered orally by LC-MS/MS analysis; assay type: ADME; settings: liver and plasma, po, read-out: Ratio AUC
Cytochrome P450 1A2 = target: T1, Cytochrome P450 1A2 (Homo sapiens, UniProt P05177); assay: Inhibition of CYP1A2 in human liver microsomes using phenacetin as substrate preincubated for 10 mins followed by substrate addition measured after 10 mins in presence of NADPH by LC-MS/MS analysis; assay type: ADME
T1 sequence (P05177 whole entry): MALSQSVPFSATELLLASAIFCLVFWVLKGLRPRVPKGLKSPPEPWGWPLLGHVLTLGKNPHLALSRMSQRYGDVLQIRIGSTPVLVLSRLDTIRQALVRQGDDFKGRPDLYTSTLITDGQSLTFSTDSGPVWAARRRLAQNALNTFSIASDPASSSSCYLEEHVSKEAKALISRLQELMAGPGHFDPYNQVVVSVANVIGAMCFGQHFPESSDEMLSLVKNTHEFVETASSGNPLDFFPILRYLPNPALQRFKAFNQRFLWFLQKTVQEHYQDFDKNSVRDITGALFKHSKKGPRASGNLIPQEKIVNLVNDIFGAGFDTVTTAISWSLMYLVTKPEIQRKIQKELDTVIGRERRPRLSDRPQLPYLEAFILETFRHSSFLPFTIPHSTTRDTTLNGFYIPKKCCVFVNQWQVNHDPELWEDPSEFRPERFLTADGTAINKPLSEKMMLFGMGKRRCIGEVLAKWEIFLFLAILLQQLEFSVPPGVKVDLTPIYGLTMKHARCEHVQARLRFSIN

Cytochrome P450 2C9 = Cytochrome P450 2C9 (Homo sapiens, UniProt P11712); assay: Inhibition of CYP2C9 in human liver microsomes using diclofenac as substrate preincubated for 10 mins followed by substrate addition measured after 10 mins in presence of NADPH by LC-MS/MS analysis; assay type: ADME
Chain of Cytochrome P450 2C9 (P11712 whole entry): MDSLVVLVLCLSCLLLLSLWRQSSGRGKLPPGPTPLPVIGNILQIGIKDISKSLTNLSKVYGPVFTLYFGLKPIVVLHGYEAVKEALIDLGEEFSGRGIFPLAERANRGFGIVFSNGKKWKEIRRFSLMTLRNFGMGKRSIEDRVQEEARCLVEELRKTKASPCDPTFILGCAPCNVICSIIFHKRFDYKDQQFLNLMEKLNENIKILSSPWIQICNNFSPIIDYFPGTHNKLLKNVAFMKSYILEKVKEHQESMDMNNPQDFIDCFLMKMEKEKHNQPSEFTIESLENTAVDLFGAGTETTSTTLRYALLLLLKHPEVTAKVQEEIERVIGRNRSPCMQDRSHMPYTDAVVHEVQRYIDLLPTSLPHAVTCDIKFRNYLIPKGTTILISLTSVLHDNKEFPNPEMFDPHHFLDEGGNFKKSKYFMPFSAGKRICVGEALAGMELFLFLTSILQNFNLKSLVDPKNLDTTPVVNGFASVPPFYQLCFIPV

Cytochrome P450 2C19 = Cytochrome P450 2C19 (Homo sapiens, UniProt P33261); assay: Inhibition of CYP2C19 in human liver microsomes using S-mephenytoin as substrate preincubated for 10 mins followed by substrate addition measured after 10 mins in presence of NADPH by LC-MS/MS analysis; assay type: ADME
Chain of Cytochrome P450 2C19 (P33261 whole entry): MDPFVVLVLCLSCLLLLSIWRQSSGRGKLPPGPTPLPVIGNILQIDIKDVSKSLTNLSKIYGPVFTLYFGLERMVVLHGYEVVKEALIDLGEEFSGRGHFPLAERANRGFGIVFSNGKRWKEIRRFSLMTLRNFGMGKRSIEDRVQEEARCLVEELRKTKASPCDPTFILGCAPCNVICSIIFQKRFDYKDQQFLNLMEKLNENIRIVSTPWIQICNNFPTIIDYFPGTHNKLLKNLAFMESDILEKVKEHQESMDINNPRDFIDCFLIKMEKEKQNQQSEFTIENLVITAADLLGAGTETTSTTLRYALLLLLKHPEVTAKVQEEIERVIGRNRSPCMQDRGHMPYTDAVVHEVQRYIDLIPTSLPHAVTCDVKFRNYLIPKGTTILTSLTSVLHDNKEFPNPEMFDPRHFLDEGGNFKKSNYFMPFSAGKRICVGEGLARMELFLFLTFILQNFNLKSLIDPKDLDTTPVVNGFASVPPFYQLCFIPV

Cytochrome P450 2D6 = Cytochrome P450 2D6 (Homo sapiens, UniProt P10635); assay: Inhibition of CYP2D6 in human liver microsomes using dextromethorphan as substrate preincubated for 10 mins followed by substrate addition measured after 10 mins in presence of NADPH by LC-MS/MS analysis; assay type: ADME; settings: read-out: INH
Chain of Cytochrome P450 2D6 (P10635 whole entry): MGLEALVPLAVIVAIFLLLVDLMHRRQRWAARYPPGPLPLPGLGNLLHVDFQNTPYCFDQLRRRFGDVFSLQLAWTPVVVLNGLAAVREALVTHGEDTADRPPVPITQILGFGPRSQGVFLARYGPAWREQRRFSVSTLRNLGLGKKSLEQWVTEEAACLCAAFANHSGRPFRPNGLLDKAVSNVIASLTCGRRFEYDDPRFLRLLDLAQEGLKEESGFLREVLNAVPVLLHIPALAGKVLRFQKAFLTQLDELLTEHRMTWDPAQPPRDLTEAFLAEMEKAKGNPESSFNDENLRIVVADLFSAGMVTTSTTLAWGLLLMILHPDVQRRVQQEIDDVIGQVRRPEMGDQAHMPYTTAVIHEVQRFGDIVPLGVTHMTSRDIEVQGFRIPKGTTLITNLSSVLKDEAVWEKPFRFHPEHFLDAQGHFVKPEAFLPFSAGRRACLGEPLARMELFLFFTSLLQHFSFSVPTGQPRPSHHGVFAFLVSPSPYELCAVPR

Cytochrome P450 3A4 = Cytochrome P450 3A4 (Homo sapiens, UniProt P08684); assay: Inhibition of CYP3A4 in human liver microsomes using midazolam as substrate preincubated for 10 mins followed by substrate addition measured after 10 mins in presence of NADPH by LC-MS/MS analysis; assay type: ADME; settings: read-out: INH
Chain of Cytochrome P450 3A4 (P08684 whole entry): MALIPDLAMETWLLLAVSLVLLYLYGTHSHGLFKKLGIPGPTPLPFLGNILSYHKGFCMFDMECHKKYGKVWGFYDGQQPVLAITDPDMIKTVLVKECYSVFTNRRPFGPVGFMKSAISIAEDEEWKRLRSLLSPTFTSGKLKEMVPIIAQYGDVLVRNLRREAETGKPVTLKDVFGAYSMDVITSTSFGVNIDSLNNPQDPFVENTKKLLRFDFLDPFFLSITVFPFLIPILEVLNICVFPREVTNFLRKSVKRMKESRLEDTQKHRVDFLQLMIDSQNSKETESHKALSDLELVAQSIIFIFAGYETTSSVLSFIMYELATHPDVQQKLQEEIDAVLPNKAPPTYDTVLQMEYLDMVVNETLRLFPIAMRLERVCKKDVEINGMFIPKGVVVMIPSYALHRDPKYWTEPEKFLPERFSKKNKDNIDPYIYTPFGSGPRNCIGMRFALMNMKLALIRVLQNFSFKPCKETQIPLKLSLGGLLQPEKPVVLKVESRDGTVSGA

[5] = Half life in Balb/c mouse at 1 mg/kg, iv administered as bolus by LC-MS/MS analysis; assay type: ADME, organism-based; settings: in vivo
In short: (§1)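 Single-dose PK in female Balb/c mice, n = 3 per compound; dosing vehicle 0.5% HEC, formulated at 1.00 mg/mL.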

[6] = Volume of distribution at steady state in Balb/c mouse at 1 mg/kg, iv administered as bolus by LC-MS/MS analysis; assay type: ADME, organism-based; settings: in vivo, read-out: Vdss; in short: as §1
[7] = Clearance in Balb/c mouse at 1 mg/kg, iv administered as bolus by LC-MS/MS analysis; assay type: ADME, organism-based; settings: in vivo; in short: as §1
[8] = AUC (0 to last) in Balb/c mouse at 1 mg/kg, iv administered as bolus by LC-MS/MS analysis; assay type: ADME, organism-based; design: dose 1 mg/kg, time 0 - last, route intravenous; settings: in vivo; in short: as §1
[9] = Cmax in Balb/c mouse at 10 mg/kg, po administered via gavage by LC-MS/MS analysis; assay type: ADME, organism-based; design: dose 10 mg/kg, route oral; settings: in vivo; in short: as §1
[10] = AUC (0 to last) in Balb/c mouse at 10 mg/kg, po administered via gavage by LC-MS/MS analysis; assay type: ADME, organism-based; design: dose 10 mg/kg, time 0 - last, route oral; settings: in vivo; in short: as §1
[11] = Oral bioavailability in Balb/c mouse at 10 mg/kg administered via gavage by LC-MS/MS analysis; assay type: ADME, organism-based; settings: in vivo; in short: as §1
Hepatitis B virus [12] = assay: Antiviral activity against HBV1.3 mer infected in hydrodynamic injection BALB/c mouse model assessed as log reduction in viral DNA in plasma at 50 mg/kg, po bid measured on day 3 by real-time PCR method relative to control; assay type: functional
In short: (§2)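 HBV DNA mouse model established by hydrodynamic injection. Mice, n = 6 per group, dosed orally twice daily with compound or vehicle (0.5% HEC). HBV DNA in plasma and liver measured by qPCR; log reduction taken versus the vehicle group. Error shown as standard error; significance by Student's t test.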

Hepatitis B virus [13] = assay: Antiviral activity against HBV1.3 mer infected in hydrodynamic injection BALB/c mouse model assessed as log reduction in viral DNA in liver at 50 mg/kg, po bid measured on day 7 by real-time PCR method relative to control; assay type: functional; in short: as §2
Hepatitis B virus [14] = assay: Antiviral activity against HBV1.3 mer infected in hydrodynamic injection BALB/c mouse model assessed as log reduction in viral DNA in plasma at 50 mg/kg, po bid measured on day 5 by real-time PCR method relative to control

Row | Compound | IC50 (Hepatitis B virus [1]) | further results
1 | CCOC(=O)C1=C2CCCN2C(c2nccs2)=NC1c1cc(F)ccc1Cl (configuration not stated) | > 10 µM | 
2 | CCOC(=O)C1=C2CCC(C)N2C(c2nccs2)=NC1c1ccc(F)cc1Cl (configuration not stated) | 8000 µM | 
3 | COC(=O)C1=C2C[C@@H](NC(=O)OC(C)(C)C)CN2C(c2nccs2)=N[C@H]1c1ccc(F)cc1Cl | 50 µM | 
4 | CCOC(=O)C1=C2CN(C(C)=O)CCN2C(c2nccs2)=NC1c1ccc(F)cc1Br (configuration not stated) | 0.77 µM | 
5 | CCOC(=O)C1=C2CCCN2C(c2nccs2)=NC1c1cccc(F)c1Cl (configuration not stated) | 0.31 µM | 
6 | CCOC(=O)C1=C2CCCN2C(c2nccs2)=NC1c1cc(Cl)sc1Cl (configuration not stated) | 1.7 µM | 
7 | CCOC(=O)C1=C2CCCN2C(c2ncco2)=NC1c1ccc(F)cc1Cl (configuration not stated) | 6.3 µM | 
8 | CCOC(=O)C1=C2CCCN2C(c2nccs2)=NC1c1ccc(F)cc1F (configuration not stated) | 0.51 µM | 
9 | CN(C)CCOC(=O)C1=C2CCCN2C(c2nccs2)=NC1c1ccc(F)cc1Cl (configuration not stated) | > 10 µM | 
10 | CCOC(=O)C1=C2CCCN2C(c2nccs2)=NC1c1ccc(F)cc1 (configuration not stated) | 1.2 µM | 
11 | CCOC(=O)C1=C2CCCCN2C(c2nccs2)=NC1c1ccc(F)cc1Cl (configuration not stated) | 1.4 µM | 
12 | COC(=O)C1=C2C[C@H](NS(C)(=O)=O)CN2C(c2nccs2)=N[C@H]1c1ccc(F)cc1Cl | 0.01 µM | IC50 (Core antigen): 0.8 µM; logD [2]: 2.8; solubility kinetic [3]: 22 µM (≈ 10.7 µg/mL); Kp [4]: 10; INH (Cytochrome P450 1A2): > 50 µM; INH (Cytochrome P450 2C9): 28 µM; INH (Cytochrome P450 2C19): 39 µM; IC50 (Cytochrome P450 2D6): > 50 µM; IC50 (Cytochrome P450 3A4): 11 µM; half-life [5]: 1.1 h; Vd [6]: 2 L/kg; clearance [7]: 21 mL/min/kg; AUC(0-t) [8]: 1.7 µM·h; Cmax [9]: 4.7 µM; AUC(0-t) [10]: 9.1 µM·h; bioavailability [11]: 54%; FC (Hepatitis B virus [12]): 2.05; FC (Hepatitis B virus [13]): 0.68; FC (Hepatitis B virus [14]): 2.57
13 | COC(=O)C1=C2C[C@@H](NS(C)(=O)=O)CN2C(c2nccs2)=N[C@H]1c1ccc(F)cc1Cl | 0.06 µM | 
14 | CCOC(=O)C1=C2CCCN2C(c2ncc(F)cn2)=NC1c1ccc(F)cc1Cl (configuration not stated) | > 10 µM | 
15 | CCOC(=O)C1=C2CCCN2C(c2ccsn2)=NC1c1ccc(F)cc1Cl (configuration not stated) | 2.8 µM | 
16 | CCOC(=O)C1=C2C[C@H](N(C)C)CN2C(c2nccs2)=N[C@H]1c1ccc(F)cc1Br | 500 µM | 
17 | CCOC(=O)C1=C2CCCN2C(c2nccs2)=NC1c1ncc(F)cc1F (configuration not stated) | > 10 µM | 
18 | CCOC(=O)C1=C2CCCN2C(c2ccc(F)cn2)=NC1c1ccc(F)cc1Cl (configuration not stated) | 8.3 µM | 
19 | CCOC(=O)C1=C2CNC(=O)CN2C(c2nccs2)=NC1c1ccc(F)cc1Br (configuration not stated) | 3.5 µM | 
20 | CCOC(=O)C1=C2CCCN2C(C2CC2)=NC1c1ccc(F)cc1Cl (configuration not stated) | > 10 µM | 
21 | COCOC(=O)C1=C2CCCN2C(c2nccs2)=NC1c1ccc(F)cc1Cl (configuration not stated) | 2.1 µM | 
22 | CCOC(=O)C1=C2CCN2C(c2nccs2)=NC1c1ccc(F)cc1Cl (configuration not stated) | 4.1 µM | 
23 | CCOC(=O)C1=C2C[C@@H](NS(C)(=O)=O)CN2C(c2nccs2)=N[C@H]1c1ccc(F)cc1Cl | 70 µM | 
24 | CCOC(=O)C1=C2CN(S(C)(=O)=O)CCN2C(c2nccs2)=NC1c1ccc(F)cc1Br (configuration not stated) | 0.81 µM | 

Row | Compound | IC50 (Hepatitis B virus [1]) | further results
25 | CCOC(=O)C1=C2CCCN2C(c2nccs2)=NC1c1ccc(F)cc1Br (configuration not stated) | 0.21 µM | 
26 | CCOC(=O)C1=C2CCCN2C(c2nccs2)=NC1c1cnn(C)c1 (configuration not stated) | > 10 µM | 
27 | CCOC(=O)C1=C2CCCN2C(c2nccs2)=NC1c1c(F)cccc1Cl (configuration not stated) | > 10 µM | 
28 | O=C(OCC(F)F)C1=C2CCCN2C(c2nccs2)=NC1c1ccc(F)cc1Cl (configuration not stated) | 2 µM | 
29 | CCOC(=O)C1=C2CCCN2C(c2nccs2)=NC1c1ccc(F)cc1C (configuration not stated) | 0.45 µM | 
30 | CONC(=O)C1=C2CCCN2C(c2nccs2)=NC1c1ccc(F)cc1Cl (configuration not stated) | 5 µM | 
31 | CCOC(=O)C1=C2C[C@H](NS(C)(=O)=O)CN2C(c2nccs2)=N[C@H]1c1ccc(F)cc1Cl | 10 µM | 
32 | CCOC(=O)C1=C2CCCN2C(c2cnn(C)c2)=NC1c1ccc(F)cc1Cl (configuration not stated) | > 10 µM | 
33 | CCOC(=O)C1=C2CCCN2C(c2nccs2)=NC1c1nccs1 (configuration not stated) | > 10 µM | 
34 | CCOC(=O)C1=C2CCCN2C(c2nccn2C)=NC1c1ccc(F)cc1Cl (configuration not stated) | 2 µM | 
35 | CCOC(=O)C1=C2CCCN2C(c2nccs2)=NC1c1ccc(F)c(F)c1 (configuration not stated) | 0.43 µM | 
36 | CCOC(=O)C1=C2CNCCN2C(c2nccs2)=NC1c1ccc(F)cc1Br (configuration not stated) | 9.3 µM | 
37 | COCCOC(=O)C1=C2CCCN2C(c2nccs2)=NC1c1ccc(F)cc1Cl (configuration not stated) | > 10 µM | 
38 | CCOC(=O)C1=C2COCCN2C(c2nccs2)=NC1c1ccc(F)cc1Br (configuration not stated) | 2.5 µM | 
39 | COC(=O)C1=C2C[C@H](NC(=O)OC(C)(C)C)CN2C(c2nccs2)=N[C@H]1c1ccc(F)cc1Cl | 30 µM | 
40 | CCOC(=O)C1=C2CCCN2C(c2ncc(F)cc2F)=NC1c1ccc(F)cc1Cl (configuration not stated) | 1.6 µM | 
41 | COC(=O)C1=C2C[C@H](NS(C)(=O)=O)CN2C(c2nccs2)=N[C@H]1c1ccc(F)c(F)c1F | 10 µM | 
42 | CCOC(=O)C1=C2C[C@H](O)CN2C(c2nccs2)=NC1c1ccc(F)cc1Cl (some centres not stated) | 320 µM | 
43 | CCOC(=O)C1=C2CCCN2C(c2nccs2)=NC1c1ccncc1Cl (configuration not stated) | > 10 µM | 
44 | CCOC(=O)C1=C2CCCN2C(c2ccccn2)=NC1c1ccc(F)cc1Cl (configuration not stated) | > 10 µM | 
45 | CCOC(=O)C1=C2CCCN2C(N2CCOCC2)=NC1c1ccc(F)cc1Cl (configuration not stated) | > 10 µM | 
46 | COC(=O)C1=C2CCCN2C(c2nccs2)=NC1c1ccc(F)cc1Cl (configuration not stated) | 0.32 µM | 
47 | CCOC(=O)C1=C2CCCN2C(c2nccs2)=NC1c1ccc(F)cc1Cl (configuration not stated) | 0.3 µM | 
48 | COC(=O)C1=C(C)NC(c2ncc(F)cc2F)=N[C@H]1c1ccc(F)cc1Cl | 0.075 µM | 
